Reference: ChEMBL document CHEMBL1149158, “Combination of paclitaxel and nitric oxide as a novel treatment for the reduction of restenosis” (J Med Chem, 2004)

Assays:
[1] = Stent coated compound was evaluated for mercury displaceable NO before sterilization (Electron-Beam Radiation); format: functional
[2] = test system: Coronary artery smooth muscle cell line; assay: (§1) In vitro antiproliferative effect on cultured human coronary artery smooth muscle cells (hCASMC); format: functional, cell-based
How it was run: (§2)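 Human coronary artery smooth muscle cells seeded at 3×10^4 per well in SmGM2 growth medium; compound added from 1000× ethanol stock 3-4 h after seeding, ethanol vehicle controls, n = 4 per point. After 68-72 h cells trypsinized and viable (Trypan Blue negative) cells counted by hemacytometer; mean ± SD.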

[3] = Stent coated compound was evaluated for mercury displaceable NO after sterilization (Electron-Beam Radiation); format: functional
Oryctolagus cuniculus [4] = assay: In vivo nitric oxide(NO) release was determined by the coated stent compound in rabbit iliac at 6 hrs; value expressed as percent remaining nitric oxide; format: functional
How it was run: (§3)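 Coated stent deployed in rabbit iliac artery, position confirmed by angiography; 6 h later animal euthanized with 120 mg/kg iv sodium pentobarbital, stent recovered from the artery and nitrosothiol/NO content measured by chemiluminescence; retained content expressed relative to original load.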

Oryctolagus cuniculus [5] = assay: In vivo nitric oxide(NO) release was determined by the coated stent compound in rabbit iliac at 0 h; value expressed as mercury displaceable nitric oxide; format: functional
Oryctolagus cuniculus [6] = assay: In vivo nitric oxide(NO) release was determined by the coated stent compound in rabbit iliac at 6 hrs; value expressed as mercury displaceable nitric oxide; format: functional; how it was run: as §3
Oryctolagus cuniculus [7] = species: Oryctolagus cuniculus; assay: In vitro antiplatelet aggregatory effect in rabbit platelet rich plasma (PRP); format: functional
How it was run: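 Rabbit blood collected 10:1 into 3.8% trisodium citrate pH 6.5, spun 180g 15 min at 21 °C to give PRP. PRP preincubated 2 min at 37 °C with compound (500× ethanol stock), then aggregation induced with ADP (5–10 μM) and followed in an aggregometer; percent inhibition calculated relative to maximum aggregation amplitude.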

Homo sapiens = species: Homo sapiens; assay: as §1; format: functional; how it was run: as §2
Oryctolagus cuniculus [8] = species: Oryctolagus cuniculus; assay: Compound was evaluated to determine the stenosis in Rabbit Iliac Arteries value expressed as difference from bare stents; format: functional
Oryctolagus cuniculus [9] = species: Oryctolagus cuniculus; assay: Compound was evaluated to determine the stenosis in Rabbit Iliac Arteries value expressed as net effect of NO over paclitaxel coated stents; format: functional
Oryctolagus cuniculus [10] = species: Oryctolagus cuniculus; assay: Compound was evaluated to determine the stenosis in Rabbit Iliac Arteries; format: functional
Oryctolagus cuniculus [11] = species: Oryctolagus cuniculus; assay: Compound was evaluated to determine the stenosis in Rabbit Iliac Arteries value expressed as difference from polymer coated stents; format: functional

Row | Compound | Activity [1] [nM stent-1] | IC50 [2] [nM] | Activity [3] [nM stent-1] | Activity (Oryctolagus cuniculus [4]) [%] | Activity (Oryctolagus cuniculus [5]) [nmol/stent] | Activity (Oryctolagus cuniculus [6]) [nM stent-1] | also measured
1 | CN(C)C(=O)CC1(SN=O)C2CC3CC(C2)CC1C3 (configuration not stated) | 436 | 15000 | 440 | 5 | 417 | 18 | –
2 | CC(=O)O[C@H]1C(=O)[C@@]2(C)C([C@H](OC(=O)c3ccccc3)[C@]3(O)C[C@H](OC(=O)[C@H](O)[C@@H](NC(=O)c4ccccc4)c4ccccc4)C(C)=C1C3(C)C)[C@]1(OC(C)=O)CO[C@@H]1C[C@@H]2OC(=O)CC(C)(C)SN=O (some centres not stated) [listing 1 of 2 here] | 349 | – | 316 | – | – | – | –
3 | CC(=O)O[C@H]1C(=O)[C@@]2(C)C([C@H](OC(=O)c3ccccc3)[C@]3(O)C[C@H](OC(=O)[C@H](O)[C@@H](NC(=O)c4ccccc4)c4ccccc4)C(C)=C1C3(C)C)[C@]1(OC(C)=O)CO[C@@H]1C[C@@H]2OC(=O)CC(C)(C)SN=O (some centres not stated) [listing 2 of 2 here] | – | – | – | 65 | 369 | 214 | IC50 (Oryctolagus cuniculus [7]): 10000 nM; IC50 (Homo sapiens): ~20 nM
4 | CC(=O)O[C@H]1C(=O)[C@@]2(C)C([C@H](OC(=O)c3ccccc3)[C@]3(O)C[C@H](OC(=O)[C@H](O)[C@@H](NC(=O)c4ccccc4)c4ccccc4)C(C)=C1C3(C)C)[C@]1(OC(C)=O)CO[C@@H]1C[C@@H]2OC(=O)CC(C)(C)SN=O.CN(C)C(=O)CC1(SN=O)C2CC3CC(C2)CC1C3 (some centres not stated) [listing 1 of 2 here] | – | – | – | 31 | 627 | 209 | Activity (Oryctolagus cuniculus [8]): -18%; Activity (Oryctolagus cuniculus [9]): -34%; Stenosis (Oryctolagus cuniculus [10]): 15%; Activity (Oryctolagus cuniculus [11]): -41%
5 | CC(=O)O[C@H]1C(=O)[C@@]2(C)[C@H]([C@H](OC(=O)c3ccccc3)[C@]3(O)C[C@H](OC(=O)[C@H](O)[C@@H](NC(=O)c4ccccc4)c4ccccc4)C(C)=C1C3(C)C)[C@]1(OC(C)=O)CO[C@@H]1C[C@@H]2O [PACLITAXEL] | – | ~1 | – | – | – | – | Activity (Oryctolagus cuniculus [8]): 23%; Stenosis (Oryctolagus cuniculus [10]): 22.6%; Activity (Oryctolagus cuniculus [11]): -11%
6 | CC(=O)O[C@H]1C(=O)[C@@]2(C)C([C@H](OC(=O)c3ccccc3)[C@]3(O)C[C@H](OC(=O)[C@H](O)[C@@H](NC(=O)c4ccccc4)c4ccccc4)C(C)=C1C3(C)C)[C@]1(OC(C)=O)CO[C@@H]1C[C@@H]2OC(=O)CC(C)(C)SN=O.CN(C)C(=O)CC1(SN=O)C2CC3CC(C2)CC1C3 (some centres not stated) [listing 2 of 2 here] | 733 | – | 746 | – | – | – | –
7 | CC(=O)O[C@H]1C(=O)[C@@]2(C)C([C@H](OC(=O)c3ccccc3)[C@]3(O)C[C@H](OC(=O)[C@H](O)[C@@H](NC(=O)c4ccccc4)c4ccccc4)C(C)=C1C3(C)C)[C@]1(OC(C)=O)CO[C@@H]1C[C@@H]2OC(=O)CC(C)(C)S (some centres not stated) | – | 20 | – | – | – | – | –
